Source: PubChem
Sampled rows, rich in hits. Any-hit rate of the full collection: about 1.8%.
M5 antag = antagonists of human muscarinic M5 receptor (CHRM5). P08912. CHO-hM5 cells, Fluo-8 calcium fluorescence, ACh EC80. inhibition, % at 3 µM. actives 0.59% (n = 360,000). AID 624040;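 active means inhibition above a per-plate cutoff, the mean of that plate's test compounds plus 3 SD, cut at about 27% in these data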;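 further: 0% = acetylcholine EC80 with DMSO and 100% = DMSO without agonist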
Target sequence (P08912 whole entry, looked up): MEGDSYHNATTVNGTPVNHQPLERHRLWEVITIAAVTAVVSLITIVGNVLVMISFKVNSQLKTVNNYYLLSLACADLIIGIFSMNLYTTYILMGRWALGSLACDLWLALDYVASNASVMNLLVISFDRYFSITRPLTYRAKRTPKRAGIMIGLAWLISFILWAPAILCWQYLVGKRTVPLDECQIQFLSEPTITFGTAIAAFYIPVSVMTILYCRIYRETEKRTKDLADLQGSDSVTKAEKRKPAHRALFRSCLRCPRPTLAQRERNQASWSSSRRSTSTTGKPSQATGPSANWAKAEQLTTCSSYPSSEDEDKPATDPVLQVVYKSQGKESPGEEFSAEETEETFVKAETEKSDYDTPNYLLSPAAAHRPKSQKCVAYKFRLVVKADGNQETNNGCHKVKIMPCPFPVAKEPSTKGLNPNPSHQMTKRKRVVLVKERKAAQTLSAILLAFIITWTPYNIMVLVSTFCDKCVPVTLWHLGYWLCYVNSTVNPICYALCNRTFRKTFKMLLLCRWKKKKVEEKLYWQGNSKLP
CHRM5 PAM = potentiates acetylcholine response at human M5 receptor; P08912; CHO-K1 hM5, Fluo-8 calcium, ACh EC20 PAM; 0% = ACh EC20, 100% = ACh EC100; activation, % at 3 µM; actives 0.3% (n = 360,000); AID 624038;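 active means activation above the run cutoff, the mean activation of all test compounds plus 3 SD, cut at about 18% in these data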
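System: CHO-K1 cell line with stable human muscarinic M5 receptor expression | Also added: EC20 acetylcholine as agonist stimulus | Compound: One concentration, 3 µM final (nominal) | Timing: Fluo-8 loading 80 min at 37 °C plus 30 min room temperature | Measured by: Fluo-8 calcium dye fluorescence, kinetic read | Read-out basis: % activation, ACh-normalized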
M4 ag = CHRM4 agonism in calcium assay | P08173 | CHO-K1 hM4/Gqi5, Fluo-8 calcium fluorescence; vehicle 0%, full acetylcholine response 100% | activation, % at 3 µM | actives 0.14% (n = 360,000);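 active means activation above the run mean over all test wells plus 3 SD, cut at about 32% in these data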;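 further: peak over basal fluorescence ratio per well then scaled between controls; 0% = DMSO wells and 100% = acetylcholine at EC100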
M4 antag = blocks acetylcholine activation of human M4 receptor | P08173 | CHO-hM4 cells, ACh EC80, Fluo-8 calcium fluorescence | inhibition, % at 3 µM | actives 0.73% (n = 360,000) | AID 624125;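 active means inhibition above its plate's cutoff, the mean inhibition of sample wells plus 3 SD, cut at about 27% in these data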;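 further: 0% = acetylcholine EC80 with DMSO and 100% = DMSO without agonist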
CHRM5 agonist = agonists of human muscarinic M5 receptor (CHRM5); P08912; CHO-K1 hM5 cells, Fluo-8 calcium fluorescence; 0% DMSO wells, 100% maximal acetylcholine response; activation, % at 3 µM; actives 0.19% (n = 360,000);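 active means activation above the run's mean over test compounds plus 3 SD, cut at about 23% in these data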;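 further: signal is peak over basal fluorescence ratio across the kinetic read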
M4 PAM = CHRM4 positive allosteric modulation; P08173; CHO-K1 hM4/Gqi5, Fluo-8 calcium fluorescence, ACh EC20; 0% = ACh EC20, 100% = maximal ACh; activation, % at 3 µM; actives 0.4% (n = 360,000); AID 624126;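 active means activation above its plate's cutoff, the mean activation of sample wells plus 3 SD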
* hit, by the source's call.

SMILES	M5 antag	CHRM5 PAM	M4 ag	M4 antag	CHRM5 agonist	M4 PAM
O=C(Nc1ccccc1-c1nc2ccccc2[nH]1)c1ccc(N2C(=O)CCC2=O)cc1	27*	-14	6	5	2	-4
CC(Oc1ccc2c(-c3ccccc3)cc(=O)oc2c1)C(=O)O (stereo unspecified)	12	-5	0	27*	-1	-12
OC(c1ccccc1)(c1ccccc1)c1nccc2ccccc12	3	-8	-3	6	-7	-1
CC(C)c1ccc(NC2CCCN(C(=O)CCN3CCCC3=O)C2)cc1 (stereo unspecified)	1	4	1	-2	-1	-3
CC1CCCC(C)N1CC(O)COc1c(F)cc(Br)cc1F (stereo unspecified)	3	-17	11	-9	-4	-10
CC(=O)Nc1ccc(NC(=O)C2CCN(S(C)(=O)=O)CC2)cc1	-2	5	1	1	2	6
CC1(C#CC[N+]2(C)CCCCC2)CCC2C(O1)c1ccccc1OC2(C)C (stereo unspecified)	88*	-35	84*	79*	76*	-30
O=C(CN1C(=O)NC2(CCCC2)C1=O)NCc1ccccc1	11	-3	1	-11	0	5
COc1cc(CNc2ncnc3c2ncn3[C@H]2CN(Cc3ccccc3)C[C@@H](COC(C)=O)O2)cc(OC)c1OC	3	5	3	-4	-2	5
CC(=O)Nc1cccc(-c2ccnc3c2CC(C(=O)NCCc2ccccc2)O3)c1 (stereo unspecified)	-19	7	6	-11	2	1
Cc1ccc2c(c1)[C@H]1[C@H](CO2)[C@H](c2ccccc2)[C@]2(C)C(=O)Nc3ccc(Cl)cc3C(=O)N12	13	-32	1	17	-3	-8
CCN(CC#CCC(O)(c1ccccc1)C1CCCC1)C(C)C (stereo unspecified)	83*	-15	2	92*	-11	-14
Clc1ccc(CSc2nnc(-c3ccncc3)o2)c(Cl)c1	0	-8	0	14	2	32*
O=C(c1ccc2c(=O)n3c(nc2c1)CCCCC3)N1CCN(c2ccccc2)CC1	-4	-3	2	-7	1	-10
CCCCn1cnc2c1c(=O)[nH]c(=O)n2CCCC	-2	19*	2	6	-4	6
CN(c1ccccc1)S(=O)(=O)c1cccc(NC(=O)c2ccc(Cl)c([N+](=O)[O-])c2)c1	34*	-38	23	33*	3	-16
O=C(c1cccc(Br)c1)N1CCN(c2ccc(N3CCOCC3)nn2)CC1	3	-5	0	17	-4	-6
CCCCNc1nnc(CCn2nc(C)c(Br)c2C)s1	5	6	0	-6	-2	17
Cc1ccc([N+](=O)[O-])cc1S(=O)(=O)NCCc1c(C)[nH]c2c(C)cccc12	19	-6	4	28*	2	-6
COc1ccc(C(NC(=O)C2CCN(C/C=C/c3ccc(OC(C)=O)c(OC)c3)CC2)c2ccccn2)cc1 (stereo unspecified)	-6	3	1	1	-2	-2
O=C(NC(CO)C(=O)OCc1ccccc1)OCc1ccccc1 (stereo unspecified)	-4	3	0	-7	1	-3
Cc1ccc(S(=O)(=O)Nc2ccc3c(c2)CC(=O)N([C@H](C)CO)C[C@@H](C)[C@H](CN(C)S(=O)(=O)c2ccccc2)O3)cc1	10	-1	-1	33*	-2	-21
O=c1ccc(-c2n[nH]c(=S)n2-c2ccc(F)c(Cl)c2)n[nH]1	-6	-1	2	-1	-6	5
CC1(C)CC(NS(=O)(=O)c2ccc3ccccc3c2)CC(C)(C)N1	-10	18*	4	-19	-2	3
COc1cccc(NC(=O)Nc2ccc(C(C)(C)C)cc2)c1	35*	-20	13	19	4	-18
SMILES	M5 antag	CHRM5 PAM	M4 ag	M4 antag	CHRM5 agonist	M4 PAM
Oc1ccc(C[C@H]2CN([C@@H](Cc3cccc(O)c3)CN3CCC[C@@H]3CN3C(=S)NC[C@@H]3Cc3ccccc3)C(=S)N2CC2CCCCC2)cc1	0	-2	0	-17	-4	-5
CS(=O)(=O)N1CCCC(C(=O)Nc2cccc(F)c2)C1 (stereo unspecified)	-5	18*	1	-15	6	-1
CCN(CC)c1ccc(/C=N/NC(=O)c2ccc3c(c2)OCCO3)cc1	28*	-11	4	-6	-2	-2
O=C1c2ccccc2C(=O)N1Cc1ccco1	-4	1	1	1	-9	7
CC1CCN(Cc2ccc(NC(=O)CC3Oc4ccccc4NC3=O)cc2)CC1 (stereo unspecified)	37*	-25	2	97*	-6	-14
COc1cccc2c1C(=O)c1c(O)c3c(c(O)c1C2=O)C[C@@](O)(C(=O)CO)C[C@@H]3O[C@H]1C[C@H](N)[C@@H](O)[C@H](C)O1	10	-3	8	8	5	-1
COc1c2ccc(OCC/C(C)=C/C(=O)C=C(C)C)cc2nc2occc12	-4	20*	2	-15	2	10
Cc1c(CCOC(=O)C23CC4(C)CC(C)(CC(C)(C4)C2)C3)sc[n+]1CC(=O)c1ccccc1	16	-17	0	9	-10	-12
CCN(CC)CCNC(=O)C12CC3CC(C)(CC(C)(C3)C1)C2	9	-13	2	15	-7	-13
COc1ccc(C(=O)C[C@@H]2OC3CCCCC3N2S(=O)(=O)c2ccc(C)cc2)cc1OC (stereo partly specified)	3	2	1	-4	-1	2
Nc1ccc(CN2CCCCCC2)cc1	3	38*	1	-2	-11	-1
CCCCCc1ccc(OCCOCCn2c[n+](C)c3ccccc32)c(CCCCC)c1	21	-10	2	58*	-10	-19
CCN1/C(=C/c2cc[n+](CCCS(=O)(=O)[O-])c3ccccc23)Sc2ccccc21	0	5	0	2	-1	1
COc1cccc(OCC(O)CN2CCN(C(c3ccccc3)c3ccccc3)CC2)c1 (stereo unspecified)	3	-28	2	-5	-16	-12
CCOC(=O)C(NC(=O)c1ccc(OC)cc1)(OCC1(CC)COC1)C(F)(F)F (stereo unspecified)	-12	11	0	-7	-2	18*
O=C1CCCC[C@@H](CO)[C@H](O)C[C@H](c2ccccc2)O1	1	2	2	-8	3	16
O=C(O)/C=C/c1cn(-c2ncc(C(F)(F)F)cc2Cl)c2ccccc12	-4	12	0	-1	-10	11
